According to publication PMC10896134 (Pharmaceutical Biology, 2024):

Legend:
MCF-7 = assay: Antiproliferation assay; format: cell-based; conditions: Homo sapiens, MCF7, 24 h, read-out: IC50 = mean ± SD, MCF-7
Procedure, shortened: (§1)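 Cell lines were grown at 37 °C under 5% CO2 in their own media: A549 in DMEM/F12, H446 in RPMI 1640, and HeLa, MCF-7, L02 and BEAS-2B in high-glucose DMEM with L-glutamine, with 10% FBS and penicillin/streptomycin. Cells were seeded in 96-well plates and exposed to test compounds or reference agents at 37 °C for 24 h. CCK-8 was added for 2 h and absorbance read at 450 nm.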

BEAS-2B = assay: Antiproliferation assay; format: cell-based; conditions: Homo sapiens, 24 h, read-out: IC50 = mean ± SD, BEAS-2B
Procedure, shortened: as §1

H446 = assay: Antiproliferation assay; format: cell-based; conditions: Homo sapiens, NCI-H446, 24 h, read-out: IC50 = mean ± SD, H446
Procedure, shortened: as §1

L02 = assay: Antiproliferation assay; format: cell-based; conditions: Homo sapiens, L02, 24 h, read-out: IC50 = mean ± SD, L02
Procedure, shortened: as §1

A549 = assay: Antiproliferation assay; format: cell-based; conditions: Homo sapiens, A549, 24 h, read-out: IC50 = mean ± SD, A549
Procedure, shortened: as §1

Hela = assay: Antiproliferation assay; format: cell-based; conditions: Homo sapiens, 24 h, read-out: IC50 = mean ± SD, Hela
Procedure, shortened: as §1

[1] = system: PI3K/Akt pathway in A549 cells; assay: Western blot of PI3K/Akt signalling pathway proteins; format: cell-based, human; conditions: A549, 1.0 µM, 24 h
Procedure, shortened: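 A549 cells were treated 24 h with test compound (0.1, 0.5, 1.0 or 2.0 µM), LY294002 (1.0 µM) or a reference agent (1.0 µM). Lysates were heat-denatured in non-reducing sample buffer and quantified by Bradford assay. 20 µg protein ran on 10% SDS-PAGE, transferred to PVDF and probed for PI3K, pPI3K, Akt and pAkt with GAPDH as loading control. Detection was by ECL with densitometry.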

Row | SMILES | IC50 (MCF-7) [µM] | IC50 (H446) [µM] | IC50 (A549) [µM] | IC50 (Hela) [µM] | IC50 (BEAS-2B) [µM] | IC50 (L02) [µM] | pPI3K/PI3K and pAkt/Akt ratio [1]
1 | COc1cc([C@@H]2c3cc4c(cc3[C@H](OC(=O)CCCc3ccc(NS(=O)(=O)c5ccccc5)cc3)[C@H]3COC(=O)[C@H]23)OCO4)cc(OC)c1OC [Compound E1, (5R,5aR,8aR,9R)-8-oxo-9-(3,4,5-trimethoxyphenyl)-5,5a,6,8,8a,9-hexahydrofuro [3′,4′:6,7]naphtho[2,3-d][1,3]dioxol-5-yl 4-(4-(phenylsulfonamido)phenyl)butanoate] | 25 ± 1.11 | 22.9 ± 1.33 | 2.73 ± 0.36 | > 100 | 83.6 ± 1.85 | > 100 | 
2 | COc1cc([C@@H]2c3cc4c(cc3[C@H](OC(=O)CCCc3ccc(NS(=O)(=O)c5ccc(Br)cc5)cc3)[C@H]3COC(=O)[C@H]23)OCO4)cc(OC)c1OC [Compound E4, (5R,5aR,8aR,9R)-8-oxo-9-(3,4,5-trimethoxyphenyl)-5,5a,6,8,8a,9-hexahydrofuro [3′,4′:6,7]naphtho[2,3-d][1,3]dioxol-5-yl4-(4-((4-bromophenyl)sulfonamido)phenyl)butanoate] | 70.91 ± 0.47 | 17.4 ± 0.95 | 2.57 ± 0.98 | 18.4 ± 0.22 | > 100 | > 100 | 
3 | COc1cc([C@@H]2c3cc4c(cc3[C@H](OC(=O)CCCc3ccc(NS(=O)(=O)c5cccc(F)c5)cc3)[C@H]3COC(=O)[C@H]23)OCO4)cc(OC)c1OC [Compound E6, (5R,5aR,8aR,9R)-8-oxo-9-(3,4,5-trimethoxyphenyl)-5,5a,6,8,8a,9-hexahydrofuro [3′,4′:6,7]naphtho[2,3-d][1,3]dioxol-5-yl4-(4-((3-fluorophenyl)sulfonamido)phenyl)butanoate] | 25.9 ± 1.34 | 6.07 ± 0.25 | 1.08 ± 0.32 | 12.7 ± 0.69 | 94.3 ± 2.66 | > 100 | 
4 | COc1cc([C@@H]2c3cc4c(cc3[C@H](OC(=O)CCCc3ccc(NS(=O)(=O)c5ccc(C)cc5)cc3)[C@H]3COC(=O)[C@H]23)OCO4)cc(OC)c1OC [Compound E12, (5R,5aR,8aR,9R)-8-oxo-9-(3,4,5-trimethoxyphenyl)-5,5a,6,8,8a,9-hexahydrofuro [3′,4′:6,7]naphtho[2,3-d][1,3]dioxol-5-yl4-(4-((4-methylphenyl)sulfonamido)phenyl)butanoate] | 36.8 ± 0.56 | 27.2 ± 2.06 | 27 ± 1.33 | 36.1 ± 1.49 | 79.3 ± 1.07 | > 100 | 
5 | COc1cc([C@@H]2c3cc4c(cc3[C@H](OC(=O)CCCc3ccc(NS(=O)(=O)c5cccc([N+](=O)[O-])c5)cc3)[C@H]3COC(=O)[C@H]23)OCO4)cc(OC)c1OC [Compound E13, (5R,5aR,8aR,9R)-8-oxo-9-(3,4,5-trimethoxyphenyl)-5,5a,6,8,8a,9-hexahydrofuro [3′,4′:6,7]naphtho[2,3-d][1,3]dioxol-5-yl4-(4-((3-nitrophenyl)sulfonamido)phenyl)butanoate] | 42 ± 1.35 | 9.92 ± 0.92 | 4.94 ± 0.42 | 51.3 ± 1.15 | > 100 | 48.1 ± 1.09 | 
6 | COc1cc([C@@H]2c3cc4c(cc3[C@H](OC(=O)CCCc3ccc(NS(=O)(=O)c5ccc([N+](=O)[O-])cc5)cc3)[C@H]3COC(=O)[C@H]23)OCO4)cc(OC)c1OC [Compound E14, (5R,5aR,8aR,9R)-8-oxo-9-(3,4,5-trimethoxyphenyl)-5,5a,6,8,8a,9-hexahydrofuro [3′,4′:6,7]naphtho[2,3-d][1,3]dioxol-5-yl4-(4-((4-nitrophenyl)sulfonamido)phenyl)butanoate] | 59.9 ± 1.71 | 29.4 ± 2.54 | 11 ± 2.51 | 26.8 ± 0.63 | > 100 | > 100 | 
7 | COc1cc([C@@H]2c3cc4c(cc3[C@H](OC(=O)CCCc3ccc(NS(=O)(=O)c5cc([N+](=O)[O-])ccc5C)cc3)[C@H]3COC(=O)[C@H]23)OCO4)cc(OC)c1OC [Compound E15, (5R,5aR,8aR,9R)-8-oxo-9-(3,4,5-trimethoxyphenyl)-5,5a,6,8,8a,9-hexahydrofuro [3′,4′:6,7]naphtho[2,3-d][1,3]dioxol-5-yl4-(4-((2-methyl-5-nitrophenyl)sulfonamido)phenyl)butanoate] | 59.25 ± 0.42 | 36.6 ± 1.59 | 7.34 ± 1.32 | 16.9 ± 1.01 | 97.3 ± 1.41 | > 100 | 
8 | O=c1cc(N2CCOCC2)oc2c(-c3ccccc3)cccc12 [LY294002, reference compound] |  |  |  |  |  |  | notable reduction
9 | COc1cc([C@@H]2c3cc4c(cc3[C@H](O)[C@H]3COC(=O)[C@H]23)OCO4)cc(OC)c1OC [PPT, Podophyllotoxin, reference compound] | 11.7 ± 0.45 | 3.69 ± 0.38 | 14.7 ± 1.14 | 15.3 ± 0.58 | 8.91 ± 0.72 | 9.42 ± 0.74 | 

More lines, main results first:

Row | IC50 (MCF-7) [µM] | IC50 (H446) [µM] | IC50 (A549) [µM] | IC50 (Hela) [µM] | SMILES | IC50 (BEAS-2B) [µM] | IC50 (L02) [µM] | pPI3K/PI3K and pAkt/Akt ratio [1]
10 | 18.7 ± 0.95 | 11 ± 0.47 | 17.8 ± 1.11 | 39.2 ± 0.56 | CCCc1ccc(S(=O)(=O)Nc2ccc(CCCC(=O)O[C@H]3c4cc5c(cc4[C@@H](c4cc(OC)c(OC)c(OC)c4)[C@H]4C(=O)OC[C@@H]43)OCO5)cc2)cc1 [Compound E3, (5R,5aR,8aR,9R)-8-oxo-9-(3,4,5-trimethoxyphenyl)-5,5a,6,8,8a,9-hexahydrofuro [3′,4′:6,7]naphtho[2,3-d][1,3]dioxol-5-yl4-(4-((4-propylphenyl)sulfonamido)phenyl)butanoate] | 73.6 ± 1.35 | > 100 | 
11 | 18.9 ± 0.81 | > 100 | 20.2 ± 0.79 | 13.6 ± 0.71 | COc1cc([C@@H]2c3cc4c(cc3[C@H](OC(=O)CCCc3ccc(NS(=O)(=O)c5ccccc5F)cc3)[C@H]3COC(=O)[C@H]23)OCO4)cc(OC)c1OC [Compound E7, (5R,5aR,8aR,9R)-8-oxo-9-(3,4,5-trimethoxyphenyl)-5,5a,6,8,8a,9-hexahydrofuro [3′,4′:6,7]naphtho[2,3-d][1,3]dioxol-5-yl4-(4-((2-fluorophenyl)sulfonamido)phenyl)butanoate] | > 100 | > 100 | 
12 | 21.2 ± 0.52 | 29.18 ± 0.29 | 19.5 ± 1.09 | 51.8 ± 1.27 | COc1cc([C@@H]2c3cc4c(cc3[C@H](OC(=O)CCCc3ccc(NS(=O)(=O)c5ccc(C(F)(F)F)cc5)cc3)[C@H]3COC(=O)[C@H]23)OCO4)cc(OC)c1OC [Compound E8, (5R,5aR,8aR,9R)-8-oxo-9-(3,4,5-trimethoxyphenyl)-5,5a,6,8,8a,9-hexahydrofuro [3′,4′:6,7]naphtho[2,3-d][1,3]dioxol-5-yl4-(4-((4-(trifluoromethyl)phenyl)sulfonamido)phenyl)butanoate] | > 100 | > 100 | 
13 | 4.97 ± 0.53 | 9.27 ± 0.74 | 0.55 ± 0.17 | 62 ± 1.58 | COc1cc([C@@H]2c3cc4c(cc3[C@H](OC(=O)CCCc3ccc(NS(=O)(=O)c5ccc(F)cc5F)cc3)[C@H]3COC(=O)[C@H]23)OCO4)cc(OC)c1OC [Compound E9, (5R,5aR,8aR,9R)-8-oxo-9-(3,4,5-trimethoxyphenyl)-5,5a,6,8,8a,9-hexahydrofuro [3′,4′:6,7]naphtho[2,3-d][1,3]dioxol-5-yl4-(4-((2,4-difluorophenyl)sulfonamido)phenyl)butanoate] | 99.3 ± 3.53 | > 100 | 
14 | 8.4 ± 0.79 | 7.28 ± 0.96 | 0.95 ± 0.22 | 27.5 ± 2.54 | COc1cc([C@@H]2c3cc4c(cc3[C@H](OC(=O)CCCc3ccc(NS(=O)(=O)c5c(F)cccc5F)cc3)[C@H]3COC(=O)[C@H]23)OCO4)cc(OC)c1OC [Compound E10, (5R,5aR,8aR,9R)-8-oxo-9-(3,4,5-trimethoxyphenyl)-5,5a,6,8,8a,9-hexahydrofuro [3′,4′:6,7]naphtho[2,3-d][1,3]dioxol-5-yl4-(4-((2,6-difluorophenyl)sulfonamido)phenyl)butanoate] | > 100 | > 100 | 
15 | 8.07 ± 0.63 | 10.5 ± 2.08 | 27.8 ± 1.51 | 46.7 ± 2.04 | COc1cc([C@@H]2c3cc4c(cc3[C@H](OC(=O)CCCc3ccc(NS(=O)(=O)c5ccccc5[N+](=O)[O-])cc3)[C@H]3COC(=O)[C@H]23)OCO4)cc(OC)c1OC [Compound E11, (5R,5aR,8aR,9R)-8-oxo-9-(3,4,5-trimethoxyphenyl)-5,5a,6,8,8a,9-hexahydrofuro [3′,4′:6,7]naphtho[2,3-d][1,3]dioxol-5-yl4-(4-((2-nitrophenyl)sulfonamido)phenyl)butanoate] | > 100 | > 100 | 
